Test results taken from ChEMBL document CHEMBL1136217, “Mapping the kinase domain of Janus Kinase 3” (Bioorg Med Chem Lett, 2003).
Blank lines part the entries; values can stand above or below the compound they belong to. Activity calls are given as the source filed them. The rule behind the calls is not given here.

How the values were obtained:
[1] = target: T1, Tyrosine-protein kinase JAK3 (Homo sapiens, UniProt P52333); test: Inhibitory activity against Janus Kinase 3 protein tyrosine kinase.
T1 sequence (P52333 whole entry): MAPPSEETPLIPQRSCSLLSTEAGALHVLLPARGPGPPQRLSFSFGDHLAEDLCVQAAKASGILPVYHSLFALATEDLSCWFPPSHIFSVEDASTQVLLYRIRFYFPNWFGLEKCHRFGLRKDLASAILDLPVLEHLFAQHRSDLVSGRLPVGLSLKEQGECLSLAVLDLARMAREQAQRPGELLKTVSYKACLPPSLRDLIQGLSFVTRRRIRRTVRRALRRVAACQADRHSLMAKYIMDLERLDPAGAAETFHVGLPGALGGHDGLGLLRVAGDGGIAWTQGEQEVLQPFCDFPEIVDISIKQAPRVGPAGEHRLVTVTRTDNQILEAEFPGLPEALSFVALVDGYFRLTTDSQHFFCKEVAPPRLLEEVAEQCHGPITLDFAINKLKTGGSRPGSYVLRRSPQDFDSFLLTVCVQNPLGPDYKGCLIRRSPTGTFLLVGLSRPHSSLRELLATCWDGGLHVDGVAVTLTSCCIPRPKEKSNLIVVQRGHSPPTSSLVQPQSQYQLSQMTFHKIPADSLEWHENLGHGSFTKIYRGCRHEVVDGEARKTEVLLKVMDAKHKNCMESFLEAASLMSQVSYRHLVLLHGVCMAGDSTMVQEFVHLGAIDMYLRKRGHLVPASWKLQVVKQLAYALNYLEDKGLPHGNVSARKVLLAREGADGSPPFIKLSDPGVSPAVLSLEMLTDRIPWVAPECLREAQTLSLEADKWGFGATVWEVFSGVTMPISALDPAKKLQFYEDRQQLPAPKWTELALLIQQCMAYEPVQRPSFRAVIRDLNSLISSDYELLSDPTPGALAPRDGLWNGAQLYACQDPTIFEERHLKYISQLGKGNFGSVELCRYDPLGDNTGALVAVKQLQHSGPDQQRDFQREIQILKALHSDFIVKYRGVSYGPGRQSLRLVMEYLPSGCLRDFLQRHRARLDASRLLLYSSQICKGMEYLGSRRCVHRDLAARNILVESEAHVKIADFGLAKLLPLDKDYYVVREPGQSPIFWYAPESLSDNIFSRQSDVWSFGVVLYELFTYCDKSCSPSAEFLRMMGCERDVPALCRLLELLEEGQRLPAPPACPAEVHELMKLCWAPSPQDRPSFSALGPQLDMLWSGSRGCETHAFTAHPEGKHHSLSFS

[2] = T max following ip administration at 1 mg/kg; format: ADME, organism-based; parameters: dose 1 mg/kg, route intraperitoneal; conditions: in vivo
[3] = Area under curve (AUC) following ip administration at 1 mg/kg; format: ADME, organism-based; parameters: dose 1 mg/kg, route intraperitoneal; conditions: in vivo
[4] = Terminal T1/2 following ip administration at 1 mg/kg; format: ADME, organism-based; parameters: dose 1 mg/kg, route intraperitoneal; conditions: in vivo
[5] = Cp max following ip administration at 1 mg/kg; format: ADME, organism-based; parameters: dose 1 mg/kg, route intraperitoneal; conditions: plasma, read-out: Cp max
[6] = test system: CTLL; test: Inhibitory activity against IL-2 induced proliferation of mouse CTLL cells; format: functional, cell-based
[7] = test system: T-cell; test: Inhibitory activity against IL-2 induced proliferation of human T-cells; format: functional, cell-based
[8] = test system: CTLL; test: Inhibitory activity against IL-2 induced proliferation in mouse CTLL cells; format: functional, cell-based
Outline: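 Murine CTLL cells were seeded at 2 × 10^4 per well without IL-2 for 6 h. At time zero, recombinant human IL-2 (10 U/mL) and inhibitor in DMSO (0.5% final) were added. [3H]-thymidine (1 µCi/well) was added at 18 h, and cells were harvested at 24 h. Proliferation was read as incorporated radioactivity by scintillation counting.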

[9] = test system: T-cell; test: Inhibitory activity against IL-2 induced proliferation in human T-cells; format: functional, cell-based
[10] = target: Tyrosine-protein kinase JAK3 (Mus musculus) (UniProt Q62137); conditions: at 3 µM
Chain of Tyrosine-protein kinase JAK3 (Mus musculus) (Q62137 whole entry, looked up): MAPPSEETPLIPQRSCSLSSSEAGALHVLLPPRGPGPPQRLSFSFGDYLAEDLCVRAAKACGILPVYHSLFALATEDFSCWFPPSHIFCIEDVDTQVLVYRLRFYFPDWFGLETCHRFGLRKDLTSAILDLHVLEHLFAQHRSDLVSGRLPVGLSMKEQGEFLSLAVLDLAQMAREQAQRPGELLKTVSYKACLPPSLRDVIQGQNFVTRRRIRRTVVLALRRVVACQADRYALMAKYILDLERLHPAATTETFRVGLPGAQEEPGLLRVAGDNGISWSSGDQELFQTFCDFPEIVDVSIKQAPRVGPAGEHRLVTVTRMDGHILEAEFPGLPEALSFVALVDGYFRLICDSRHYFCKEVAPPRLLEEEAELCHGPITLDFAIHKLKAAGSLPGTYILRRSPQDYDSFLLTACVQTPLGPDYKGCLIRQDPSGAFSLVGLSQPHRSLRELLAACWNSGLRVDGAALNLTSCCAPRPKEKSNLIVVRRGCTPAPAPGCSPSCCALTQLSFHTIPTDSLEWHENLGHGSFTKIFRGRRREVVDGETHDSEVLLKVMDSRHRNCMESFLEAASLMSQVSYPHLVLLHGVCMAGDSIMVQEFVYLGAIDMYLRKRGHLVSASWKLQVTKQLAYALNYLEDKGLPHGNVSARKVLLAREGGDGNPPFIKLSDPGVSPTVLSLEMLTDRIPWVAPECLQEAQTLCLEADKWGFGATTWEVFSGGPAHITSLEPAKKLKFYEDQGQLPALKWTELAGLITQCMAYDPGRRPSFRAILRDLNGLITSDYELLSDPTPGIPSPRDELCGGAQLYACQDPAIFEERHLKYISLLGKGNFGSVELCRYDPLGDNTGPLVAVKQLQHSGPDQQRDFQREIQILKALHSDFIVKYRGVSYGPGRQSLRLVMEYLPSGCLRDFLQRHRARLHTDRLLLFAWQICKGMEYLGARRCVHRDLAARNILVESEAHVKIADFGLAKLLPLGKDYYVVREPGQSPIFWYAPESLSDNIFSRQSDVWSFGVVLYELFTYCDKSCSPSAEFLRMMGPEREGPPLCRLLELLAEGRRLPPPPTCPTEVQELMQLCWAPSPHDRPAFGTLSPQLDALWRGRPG

- IC50 [1]: 0.87 µM
Compound: O=C1Nc2ccc(NC(=O)c3ccccc3)cc2/C1=C/c1ccc[nH]1

- IC50 [1]: 0.2 µM
Compound: CN(C)c1ccc(/C=C2\C(=O)Nc3ccc(C(=O)c4cccs4)cc32)cc1

- Tmax [2]: 0.5 h
- AUC [3]: 7690 ng·h/mL
- half-life [4]: 3 h
- Cmax [5]: 600 ng/mL
Compound: O=C1Nc2ccc(-c3cccnc3)cc2/C1=C/c1ccc[nH]1

- Tmax [2]: 0.5 h
- AUC [3]: 4580 ng·h/mL
- half-life [4]: 3.3 h
- Cmax [5]: 700 ng/mL
Compound: O=C1Nc2cnc(-c3cccnc3)cc2/C1=C/c1ccc[nH]1
- IC50 [6]: 0.45 µM
- IC50 [7]: 0.03 µM

- IC50 [1]: 0.026 µM
Compound: O=C1Nc2ccc(C(=O)c3cccs3)cc2/C1=C/c1ccc[nH]1

- IC50 [1]: 0.21 µM
Compound: CN(C)C(=O)c1ccc2c(c1)/C(=C/c1ccc[nH]1)C(=O)N2

- IC50 [1]: 4.9 µM
Compound: O=C1Nc2ccc(C(=O)c3cccs3)cc2/C1=C/c1ccc(F)cc1

- IC50 [1]: 0.7 µM
Compound: CC(=O)Nc1ccc(/C=C2\C(=O)Nc3ccc(C(=O)c4cccs4)cc32)cc1

Compound: O=C1Nc2ncc(-c3cccnc3)cc2/C1=C/c1ccc[nH]1
- IC50 [8]: 2.3 µM
- IC50 [9]: 2 µM

- IC50 [1]: 0.71 µM
Compound: O=C1Nc2ccc([N+](=O)[O-])cc2/C1=C/c1ccc[nH]1

- IC50 [1]: 0.235 µM
- inhibition [10]: Active
Compound: O=C1Nc2ccc(-c3cccnc3)nc2/C1=C/c1ccc[nH]1
- IC50 [6]: 0.92 µM
- IC50 [7]: 0.7 µM

- IC50 [1]: 2.3 µM
Compound: O=C1Nc2ccc(C(=O)c3cccs3)cc2/C1=C/c1ccccc1

- IC50 [1]: 7.1 µM
Compound: CS(=O)(=O)c1ccc(/C=C2\C(=O)Nc3ccc(C(=O)c4cccs4)cc32)cc1

- IC50 [1]: 0.168 µM
Compound: O=C1Nc2ccc(C(=O)c3cccnc3)cc2/C1=C/c1ccc[nH]1

- IC50 [1]: 0.19 µM
Compound: O=C1Nc2ccc(C(O)c3cccs3)cc2/C1=C/c1ccc[nH]1 (centres undefined)

- IC50 [1]: 0.213 µM
Compound: O=C1Nc2ccc(C(=O)O)cc2/C1=C/c1ccc[nH]1

- IC50 [1]: 0.26 µM
Compound: O=C1Nc2ccc(C(=O)c3cccs3)cc2/C1=C/C(=O)c1ccc[nH]1
